Screening results deposited in PubChem by several laboratories.
A selection: hits, their analogues and other compounds. The true share with any hit is near 11%.
Htt clearance = compounds clearing mutant huntingtin protein; inhibition, % at 1.5 µM; 47,000 tested, 0.42% active; AID 853; HeLa Exon1htt(103Q)mCFP, aggregate imaging; zero = plate's median compound well;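 active = inhibition of aggregate fluorescence above about 70%, also judged a hit by eye on the cell image, limit read from the data, passing the limit was not always enough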;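 also: cells exposed to compound for three days before fixation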
M1 antagonist = M1 muscarinic receptor (rat) antagonism | P08482 | CHO-M1 cells, Fluo-4 calcium, ACh EC80 antagonist mode; stronger effect = lower value | B-score at 10 µM | 64,000 tested, 3.4% active;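 active = calcium fluorescence response, raw or row-and-column corrected B-score, differing from the plate sample mean either way at a set confidence level, mostly lower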
SF-1 act = activates the human nuclear receptor SF-1; CHO-K1 Gal4-SF-1 LBD luciferase reporter; % increase over DMSO SF-1-specific signal; activation, % at 10 µM; AID 522; 65,000 tested, 1.9% active; Q13285;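 active = activation above the mean activation of all tested compounds plus 3 SD, cut at about 50% in these data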
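Material: Transient Gal4-SF-1 LBD reporter, CHO-K1 | Input: 4,000 cells/well | Dosing: One dose, 10 µM compound, 1% DMSO | Incubation: 20 h compound treatment, 37 °C | Detection: SteadyLite luciferase luminescence | Evaluation: Percent activation relative to DMSO median and mock-transfected background | Benchmarks: DMSO-treated SF-1-transfected cells as negative, DMSO-treated mock-transfected cells lacking SF-1 as background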
RORa activator = activates the human nuclear receptor RORA. activation, % at 10 µM. AID 560. P35398. CHO-K1 Gal4-RORA LBD luciferase reporter, luminescence; percent increase over mock-subtracted basal signal. 65,000 tested, 1.5% active;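 active = activation above the mean of all tested compounds plus 3 SD, cut at about 49% in these data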;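 also: 0% = DMSO-treated RORA cells and 100% = added signal equal to DMSO minus mock-transfected cells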
M1 agonist = M1 muscarinic receptor agonism; CHO-M1 cells, Fluo-4 calcium fluorescence, agonist mode; stronger effect = higher value; B-score at 10 µM; AID 626; 64,000 tested, 3% active;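 active = fluorescence rise, raw or as B-score row- and column-corrected plate score, outside the 99.7% band of its plate's samples, either direction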
D1 allo mod = D1 dopamine receptor (human) allosteric modulation. HEK293 D1, CRE-luciferase, dopamine EC30 potentiation; actives deviate in either direction. P21728. 58,000 tested, 5.9% active. B-score at 10 µM;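 active = luminescence count or its row- and column-corrected plate score outside the 99.7% band of the plate's sample wells, on either side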
Target sequence (P21728 whole entry, looked up): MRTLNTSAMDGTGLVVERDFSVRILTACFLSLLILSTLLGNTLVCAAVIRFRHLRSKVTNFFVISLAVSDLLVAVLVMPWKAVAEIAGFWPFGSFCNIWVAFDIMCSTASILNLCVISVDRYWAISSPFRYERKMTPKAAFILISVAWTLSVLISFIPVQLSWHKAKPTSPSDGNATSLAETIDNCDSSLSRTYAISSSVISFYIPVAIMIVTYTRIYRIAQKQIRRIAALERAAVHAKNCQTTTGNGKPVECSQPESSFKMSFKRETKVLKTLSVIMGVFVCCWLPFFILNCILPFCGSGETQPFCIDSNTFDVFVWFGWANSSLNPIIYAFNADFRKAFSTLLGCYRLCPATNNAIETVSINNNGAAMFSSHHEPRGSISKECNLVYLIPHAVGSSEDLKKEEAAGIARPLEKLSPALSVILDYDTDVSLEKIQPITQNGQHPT
Numbers without * were called inactive; ? = inconclusive; · = no result shown.

SMILES	Htt clearance	M1 antagonist	SF-1 act	RORa activator	M1 agonist	D1 allo mod
C/C(N)=C(/C#N)C(=O)CSc1nc2ccc(C)cc2[nH]1	·	-0.084	77*	26	-0.86	-2.6*
Clc1ccc(OCc2nc(-c3ccncc3)no2)c(Cl)c1	·	-0.59	86*	48	0.85	-0.29
Cc1nc2ccccc2c(=O)n1/N=C/c1ccc(N(C)C)cc1	·	0.63	18	19	3	-0.68
O=S(=O)(Nc1cccnc1)c1cccs1	-18	2.4*	2	-9	0.068	0.041
COCCCNC(=O)CN(c1ccc(OC)cc1)S(=O)(=O)c1ccc(NC(C)=O)cc1	·	-1.1	·	·	-2	-0.35
CCc1nnc(NC(=O)CSc2nc3c(cc2C#N)CCC3)s1	15	0.26	75*	7	0.37	0.44
Cc1cc(C(=O)Nc2sc3c(c2C#N)CCC(C)C3)no1 (centres undefined)	-10	-2	97*	53*	0.32	-2.6
O=C(Nc1ccccc1-c1nc2ccccc2o1)c1ccc2c(c1)OCCO2	-18	0.0065	-3	-8	0.54	0.5
O=C(COc1ccccc1)NCC1CCCO1 (centres undefined)	-6	·	·	·	·	·
COC(=O)c1ccccc1COn1c(=O)c(C)[n+]([O-])c2ccccc21	·	-0.16	-12	18	-0.43	0.022
CS(=O)(=O)c1ccc2nc(NC(=O)c3cccs3)sc2c1	·	0.0092	-19	-29	-1.2	-5.7*
COCc1nnc(NC(=O)c2cccs2)s1	-5	-0.53	18	26	1.1	-0.14
Cc1ccccc1-n1c(C)nnc1SCC(=O)N1CC(=O)Nc2ccccc21	·	0.67	-2	15	0.11	·
CN(C)CCCNC(=O)C1CCNCC1	·	-0.08	23	-16	-0.018	-3*
Cc1nn(-c2ccccc2)c2sc(C(=O)OC3CCOC3=O)cc12 (centres undefined)	·	-0.4	-16	-15	0.63	0.92
Cc1c(NC(=O)Cn2nc(C(=O)O)c3ccccc3c2=O)c(=O)n(-c2ccccc2)n1C	-6	1*	1	-9	0.41	-0.64
CNc1nc(N2CCc3ccccc32)ncc1F	?	-0.3	75*	41	-1	-1.7
COc1ccc(C(=O)n2ccc(C)n2)cc1Br	-39	-0.44	-4	-26	0.28	-1.8
CCCn1nc(Oc2nc(SC)nc(N(C)C)n2)ccc1=O	-13	2*	9	13	-0.84	·
CCOC(=O)c1oc2cccc(OCC(O)CNC(C)C)c2c1C (centres undefined)	·	1	2	7	-0.0085	1.6
CCCCn1c(N2CCC(Cc3ccccc3)CC2)nc2c1c(=O)[nH]c(=O)n2C	·	0.33	2	26	1.1	·
Cc1ccc(N2C(=O)C(Cl)=C(NCc3ccccc3)C2=O)c(C)c1	-24	·	·	·	·	·
CCC(=O)N1CCN(c2ccccc2NC(=O)COc2cc(C)ccc2C(C)C)CC1	4	-0.91	-1	-9	6.2	-1.9
CCCc1ccc(OCc2nc(-c3ccc(NC(=O)c4ccco4)cc3)no2)cc1	·	0.031	50*	44	-0.75	-2.5
COc1ccc2oc(C(=O)c3ccccc3)c(N)c2c1	-17	·	·	·	·	·
SMILES	Htt clearance	M1 antagonist	SF-1 act	RORa activator	M1 agonist	D1 allo mod
O=C(O)CCCCCNC(=O)CCn1nnc2ccccc2c1=O	34	1.6*	5	5	0.056	-0.31
Cc1cccc(NC(=O)Cn2cnc3ccccc3c2=O)c1C	16	·	·	·	·	·
CCOc1cc(C2/C(=C(/O)c3ccc(OC(C)C)cc3)C(=O)C(=O)N2CCCOC)ccc1O (centres undefined)	-64	-0.49	-3	12	-0.56	-0.9
COc1cc(OC)cc(-c2nnc(SCC(=O)Nc3cc(C)on3)o2)c1	·	0.55	-16	-28	-0.65	-0.035
C(=C\c1ccccc1)/CN1CCN(c2ncnc3c2oc2ccccc23)CC1	·	-0.65	-6	-13	6.9*	-1.6
O=C(c1ccc(-n2cnnn2)cc1)N1CCCCC1	-55	·	·	·	·	·
O=C(Nc1nsc(-c2ccccc2)n1)c1cccs1	33	1.3	77*	47	0.069	-4.4*
CN(C)CCCOC(=O)c1ccccc1Cl	73*	·	·	·	·	·
CC(=O)NCCn1c(SCC#N)nc2ccccc2c1=O	-41	0.22	0	-9	1.5	-0.15
